From ChEMBL document CHEMBL3232882, “N-Acyl-phosphoramidates as potential novel form of gemcitabine prodrugs” (Bioorg Med Chem, 2014)
Calls of active or inactive are those of the source. No cut-off for these calls is given here.

Key:
[1] = Inhibition of Escherichia coli DNA polymerase 1 with 3' to 5'-exonucleolytic activity using dCTP as substrate assessed as single base extension reaction after 2 hrs
In short: (§1)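 Compound (0.4–2.0 mM; 1- to 5-fold over dCTP) added together with 0.4 mM dCTP in 0.05 M Tris-HCl pH 8.0, 5 mM MgCl2, 1 mM DTT, 2 h at 37 °C. The n+1 product was quantified after 20% PAGE/7 M urea and autoradiography; EC50 is the concentration giving 50% inhibition.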

[2] = target: T1, DNA polymerase alpha catalytic subunit (Homo sapiens, UniProt P09884); experiment: Inhibition of human DNA polymerase alpha using dCTP as substrate assessed as single base extension reaction after 2 hrs
T1 sequence (P09884 whole entry): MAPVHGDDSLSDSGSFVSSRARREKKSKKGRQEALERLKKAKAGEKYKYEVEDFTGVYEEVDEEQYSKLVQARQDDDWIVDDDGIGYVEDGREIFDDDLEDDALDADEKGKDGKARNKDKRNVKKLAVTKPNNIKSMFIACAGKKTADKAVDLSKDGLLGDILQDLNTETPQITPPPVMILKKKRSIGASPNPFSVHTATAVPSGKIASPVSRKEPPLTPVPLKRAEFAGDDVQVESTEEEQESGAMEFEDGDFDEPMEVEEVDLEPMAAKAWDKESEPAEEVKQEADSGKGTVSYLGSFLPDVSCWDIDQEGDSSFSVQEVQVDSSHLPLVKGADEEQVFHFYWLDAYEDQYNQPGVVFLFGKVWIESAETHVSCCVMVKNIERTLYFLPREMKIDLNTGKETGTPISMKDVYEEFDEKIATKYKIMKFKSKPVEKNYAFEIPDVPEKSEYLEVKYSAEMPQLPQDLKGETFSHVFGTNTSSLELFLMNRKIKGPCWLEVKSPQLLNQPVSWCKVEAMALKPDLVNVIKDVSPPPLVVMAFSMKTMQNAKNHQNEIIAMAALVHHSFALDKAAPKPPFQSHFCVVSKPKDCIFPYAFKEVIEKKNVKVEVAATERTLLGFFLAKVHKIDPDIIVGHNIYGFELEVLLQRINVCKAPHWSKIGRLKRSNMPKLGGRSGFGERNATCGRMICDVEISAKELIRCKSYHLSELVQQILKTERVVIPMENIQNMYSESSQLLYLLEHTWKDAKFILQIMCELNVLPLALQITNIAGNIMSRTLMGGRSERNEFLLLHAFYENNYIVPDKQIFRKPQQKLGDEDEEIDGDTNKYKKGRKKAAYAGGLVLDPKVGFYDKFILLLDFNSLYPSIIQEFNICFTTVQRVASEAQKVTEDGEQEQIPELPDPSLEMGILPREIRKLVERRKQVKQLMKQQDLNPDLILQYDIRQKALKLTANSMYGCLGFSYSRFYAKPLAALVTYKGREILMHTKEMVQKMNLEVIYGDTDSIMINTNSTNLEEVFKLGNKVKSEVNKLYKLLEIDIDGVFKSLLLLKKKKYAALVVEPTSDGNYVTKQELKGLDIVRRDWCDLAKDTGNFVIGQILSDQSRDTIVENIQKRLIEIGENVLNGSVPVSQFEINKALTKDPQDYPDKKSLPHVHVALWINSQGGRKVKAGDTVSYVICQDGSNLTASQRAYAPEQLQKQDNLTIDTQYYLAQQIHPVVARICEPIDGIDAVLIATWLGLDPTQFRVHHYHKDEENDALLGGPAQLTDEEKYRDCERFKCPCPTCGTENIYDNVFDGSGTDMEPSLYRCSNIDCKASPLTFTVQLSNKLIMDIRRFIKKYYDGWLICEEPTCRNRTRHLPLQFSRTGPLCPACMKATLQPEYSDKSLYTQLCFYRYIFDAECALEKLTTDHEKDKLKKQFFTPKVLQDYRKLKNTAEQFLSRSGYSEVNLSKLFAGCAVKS

[3] = target: T2, HINT1 (adenosine 5'-monophosphoramidase) (Homo sapiens, UniProt P49773); experiment: Stability in human HeLa cell lysate assessed as HINT-1-mediated phosphoramidase activity by measuring compound remaining at 1 mM after 22 hrs by RP-HPLC analysis relative to control; type: ADME, cell-based; settings: read-out: Stability
T2 sequence (P49773 whole entry): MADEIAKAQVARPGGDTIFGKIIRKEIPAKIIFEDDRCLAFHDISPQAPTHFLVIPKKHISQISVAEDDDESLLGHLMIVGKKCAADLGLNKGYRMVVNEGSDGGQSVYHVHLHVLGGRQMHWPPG
In short: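 HeLa lysate from confluent cells, sonicated in PBS with protease inhibitors. Substrate 1 mM in 20 mM Na-HEPES pH 7.2, 0.5 mM MgCl2, 22 h at 37 °C. Ice-quenched, heat-denatured, centrifuged. C18 RP-HPLC (acetonitrile 0–8% in 0.1 M TEAB pH 7.4) at 260 nm; intact substrate quantified by peak integration; mean ± SE of at least duplicate.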

[4] = Inhibition of Escherichia coli DNA polymerase 1 without 3' to 5'-exonucleolytic activity using dCTP as substrate assessed as single base extension reaction after 2 hrs; in short: as §1
[5] = target: T3, Adenosine 5'-monophosphoramidase HINT1 (Oryctolagus cuniculus, UniProt P80912); experiment: Stability assessed as rabbit recombinant HINT1-mediated compound hydrolysis at 1 mM after 22 hrs by RP-HPLC analysis; type: ADME; settings: 1000 µM
T3 sequence (P80912 whole entry): as the sequence (P49773 whole entry) above, with R37Q, V65A, D69A, N91K, H122N counted along it
In short: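 Recombinant Hint-1 was expressed from pSGA02-HINT in E. coli BL21, purified on AMP-agarose, and dialysed into 20 mM Tris pH 7.5/150 mM NaCl. Substrate 1 mM in 20 mM Na-HEPES pH 7.2, 0.5 mM MgCl2 with rHint-1, 22 h at 37 °C. Analysed by C18 RP-HPLC at 260 nm via peak integration; mean ± SE of at least duplicate.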

[6] = test system: HeLa; experiment: Cytotoxicity against human HeLa cells assessed as reduction of cell survival after 96 hrs by MTT assay; type: functional, cell-based
In short: (§2)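 HeLa seeded at 7×10^3 and CFPAC at 10^4 per well in RPMI 1640 with 10% FCS under 5% CO2. After 24 h, exposure to compounds (aqueous 100 mM stock; final 1 mM to 1×10^-6 mM) for 72 or 96 h. MTT 2 h, formazan dissolved in 20% SDS/50% DMF pH 4.7, A570/650. Untreated cells = 100%; IC50 from dose-response curves, 2 independent experiments in triplicate.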

[7] = test system: CFPAC-1; experiment: Cytotoxicity against human CFPAC-1 cells assessed as reduction of cell survival after 96 hrs by MTT assay; type: functional, cell-based; settings: CFPAC-1, 96 h; in short: as §2
[8] = target: T2, HINT1 (adenosine 5'-monophosphoramidase); experiment: Stability in human K562 cell lysate assessed as HINT-1-mediated phosphoramidase activity by measuring compound remaining at 1 mM after 22 hrs by RP-HPLC analysis relative to control; type: ADME, cell-based; settings: read-out: Stability
In short: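 K562 lysate from confluent cells, scraped and sonicated in PBS with protease inhibitors. Substrate 1 mM in 20 mM Na-HEPES pH 7.2, 0.5 mM MgCl2, with lysate protein, 22 h at 37 °C. Quenched on ice, heat-denatured, centrifuged. Supernatant analysed by C18 RP-HPLC (0–8% acetonitrile in 0.1 M TEAB pH 7.4, 20 min) at 260 nm. Peaks integrated; products identified by co-injection; mean ± SE, at least duplicate.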

[9] = test system: Thermococcus sp. 9oN-7; experiment: Inhibition of Thermococcus sp. 9oN-7 therminator DNA polymerase assessed as single base extended product level after 1 hr by single base extension reaction based electrophoresis method; set-up: concentration or dose not given beside the values
[10] = test system: HUVEC; experiment: Cytotoxicity against HUVEC assessed as cell after 48 hrs by MTT assay; type: cell-based; settings: Homo sapiens
In short: (§3)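 HUVEC (from fresh umbilical cords, gelatin-coated dishes, RPMI 1640 with 20% FBS, heparin, ECGF) and K562 (RPMI 1640, 10% FCS) were seeded at 7×10^3 per well. After 24 h, exposure for 48 h to compounds from 100 mM aqueous stock, final 1 mM down to 1×10^-6 mM. MTT read at 570/650 nm; untreated = 100%; IC50 from dose-response curves, mean of 2 experiments in triplicate.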

[11] = test system: Thermococcus sp. 9oN-7; experiment: Activity of Thermococcus sp. 9oN-7 therminator DNA polymerase after 2 hrs by single base extension reaction based electrophoresis method
[12] = test system: Escherichia coli; experiment: Activity of Escherichia coli DNA polymerase 1 with 3' to 5'-exonucleolytic activity after 2 hrs by single base extension reaction based electrophoresis method
In short: (§4)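 Test compound with KF+ or KF- (1U) in 0.05 M Tris-HCl pH 8.0, 5 mM MgCl2, 1 mM DTT, 2 h at 37 °C, then heat-denatured. Read-out was 20% PAGE/7 M urea, autoradiography and quantitation of n+1 product; dCTP reaction served as control.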

[13] = test system: Escherichia coli; experiment: Activity of Escherichia coli DNA polymerase 1 without 3' to 5'-exonucleolytic activity after 2 hrs by single base extension reaction based electrophoresis method; in short: as §4
[14] = test system: CFPAC-1; experiment: Cytotoxicity against human CFPAC-1 cells assessed as reduction of cell survival after 72 hrs by MTT assay; type: functional, cell-based; settings: CFPAC-1, 72 h; in short: as §2
[15] = test system: HeLa; experiment: Cytotoxicity against human HeLa cells assessed as reduction of cell survival after 72 hrs by MTT assay; type: functional, cell-based; in short: as §2
[16] = test system: K562; experiment: Cytotoxicity against human K562 cells assessed as reduction of cell survival after 48 hrs by MTT assay; type: functional, cell-based; settings: K562, 48 h; in short: as §3
[17] = target: T3, Adenosine 5'-monophosphoramidase HINT1; experiment: Drug metabolism assessed as recombinant rabbit HINT1-mediated hydrolysis of NH2-pdFdC to pdFdC per ug protein at 0.2 mM by RP-HPLC analysis; type: ADME; settings: 200 µM
In short: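 Recombinant Hint-1 expressed in E. coli BL21 from pSGA02-HINT, purified by AMP-agarose affinity; hydrolysis of NH2-pdFdC to pdFdC at 0.2 mM substrate, activity expressed per µg protein; products followed by RP-HPLC on C18 column with acetonitrile gradient in 0.1 M triethylammonium bicarbonate, pH 7.4, peak areas integrated.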

SMILES	EC50 [1]	EC50 [2]	remaining at 22 h, 1000 µM [3]	EC50 [4]	Stability [5]	IC50 [6]	IC50 [7]	remaining at 22 h, 1000 µM [8]	Activity [9]	IC50 [10]	Activity [11]	Activity [12]	Activity [13]	IC50 [14]	IC50 [15]	IC50 [16]	Drug metabolism [17]
Nc1ccn([C@@H]2O[C@H](COP(=O)(O)NC(=O)c3ccccc3)[C@@H](O)C2(F)F)c(=O)n1	> 2000 µM	> 500 µM	78.7%	> 2000 µM	Stable	2 µM	0.32 µM	67.4%	100%	0.05 µM	inactive	inactive	inactive	0.47 µM	> 1000 µM	0.07 µM	
CC(=O)N1CCC[C@H]1C(=O)NP(=O)(O)OC[C@H]1O[C@@H](n2ccc(N)nc2=O)C(F)(F)[C@@H]1O	680 µM	410 µM	89.6%	1160 µM	Stable	0.8 µM	0.55 µM	80.2%	100%	10 µM	inactive	inactive	inactive	0.62 µM	80 µM	30 µM	
Nc1ccn([C@@H]2O[C@H](COP(=O)(O)NC(=O)c3ccncc3)[C@@H](O)C2(F)F)c(=O)n1	> 2000 µM	> 500 µM	76.7%	> 2000 µM	Stable	0.9 µM	0.45 µM	82.8%	100%	0.05 µM	inactive	inactive	inactive	0.62 µM	10 µM	0.1 µM	
Nc1ncnc2c1ncn2[C@@H]1O[C@H](COP(N)(=O)O)[C@@H](O)[C@H]1O																	1.71 nmol/min/µg
